Results: ChEMBL document CHEMBL5230144, “Synthesis and Biological Evaluation of Celastrol Derivatives with Improved Cytotoxic Selectivity and Antitumor Activities” (J Nat Prod, 2021)

Assays:
[1] = Cytotoxicity against human mesenchymal bone marrow stem cells measured after 48 hrs by MTT assay; format: toxicity, cell-based
[2] = tested on: MDA-MB-231; experiment: cells; conditions: Homo sapiens, MDA-MB-231, 48 h
[3] = tested on: A549; experiment: cells; conditions: Homo sapiens, A549, 48 h
[4] = molecular target: T1, Heat shock protein HSP 90-beta/Hsp90 co-chaperone Cdc37 (Homo sapiens, UniProt P08238+Q16543); experiment: Disruption of His-tagged full length HSP90 (unknown origin)/GST-tagged Cdc37 (unknown origin) at 50 uM measured after 1 hr by HTRF method; format: protein-complex assay
T1 sequence (P08238 whole entry): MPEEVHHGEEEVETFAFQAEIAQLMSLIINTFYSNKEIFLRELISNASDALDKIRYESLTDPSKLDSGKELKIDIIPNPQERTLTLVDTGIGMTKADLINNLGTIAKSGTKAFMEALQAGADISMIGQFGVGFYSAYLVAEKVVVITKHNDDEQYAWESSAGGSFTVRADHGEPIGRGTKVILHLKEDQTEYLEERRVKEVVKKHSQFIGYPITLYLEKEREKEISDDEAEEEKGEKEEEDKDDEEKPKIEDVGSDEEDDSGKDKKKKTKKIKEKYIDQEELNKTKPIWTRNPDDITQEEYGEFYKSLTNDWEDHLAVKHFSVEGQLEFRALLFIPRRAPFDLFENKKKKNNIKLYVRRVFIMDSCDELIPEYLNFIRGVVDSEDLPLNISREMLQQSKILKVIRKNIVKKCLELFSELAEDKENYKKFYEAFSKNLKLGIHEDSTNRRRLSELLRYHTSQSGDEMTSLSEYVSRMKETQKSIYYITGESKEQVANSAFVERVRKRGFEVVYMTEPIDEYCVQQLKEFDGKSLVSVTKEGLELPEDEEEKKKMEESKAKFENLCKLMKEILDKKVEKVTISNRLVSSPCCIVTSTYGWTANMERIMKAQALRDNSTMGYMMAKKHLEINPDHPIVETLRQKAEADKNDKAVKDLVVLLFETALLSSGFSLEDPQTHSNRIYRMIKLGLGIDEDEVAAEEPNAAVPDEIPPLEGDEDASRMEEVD
T1 sequence (Q16543 whole entry): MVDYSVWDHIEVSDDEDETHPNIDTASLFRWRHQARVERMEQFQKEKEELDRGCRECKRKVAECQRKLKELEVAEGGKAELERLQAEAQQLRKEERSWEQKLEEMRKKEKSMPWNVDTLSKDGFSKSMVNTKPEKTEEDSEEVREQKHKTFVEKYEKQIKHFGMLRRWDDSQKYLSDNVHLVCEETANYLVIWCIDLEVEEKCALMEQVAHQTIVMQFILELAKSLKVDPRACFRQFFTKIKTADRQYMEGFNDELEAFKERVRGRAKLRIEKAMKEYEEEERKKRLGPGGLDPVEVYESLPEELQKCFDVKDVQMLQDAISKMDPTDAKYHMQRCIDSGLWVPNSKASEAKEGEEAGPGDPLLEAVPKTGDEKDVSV
Summary of the method: (§1)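 HTRF in PBS with […], pH 7.3: His-tagged full-length Hsp90 and GST-tagged Cdc37 (each 250 nM final) with compound, 37 °C for 1 h. Anti-GST-Cryptate and anti-6His-XL665 then added for 0.5 h at 37 °C. Time-resolved fluorescence read at ex 320 nm, em 665/620 nm; ratio (665/620) × 10 000.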

[5] = tested on: MCF7; experiment: cells; conditions: Homo sapiens, MCF7, 48 h
[6] = tested on: KB; experiment: cells; conditions: Homo sapiens, 48 h
[7] = molecular target: T1, Heat shock protein HSP 90-beta/Hsp90 co-chaperone Cdc37; experiment: Disruption of His-tagged full length HSP90 (unknown origin)/GST-tagged Cdc37 (unknown origin) measured after 1 hr by HTRF method; format: protein-complex assay; summary of the method: as §1

Row | SMILES | IC50 at 48 h [1] [nM] | IC50 [2] [nM] | IC50 [3] [nM] | inhibition [4] [%] | IC50 [5] [nM] | IC50 [6] [nM] | IC50 [7] [nM]
1 | C#CCOC(=O)[C@]1(C)CC[C@]2(C)CC[C@]3(C)C4=CC=C5C(=CC(=O)C(OC(=O)N6CCCC6)=C5C)[C@]4(C)CC[C@@]3(C)[C@@H]2C1 | 2700 | 200 |  |  |  |  | 
2 | CCCOC(=O)[C@]1(C)CC[C@]2(C)CC[C@]3(C)C4=CC=C5C(=CC(=O)C(O)=C5C)[C@]4(C)CC[C@@]3(C)[C@@H]2C1 |  | 800 | 1100 | 87.4 | 500 | 600 | 
3 | C#CCOC(=O)[C@]1(C)CC[C@]2(C)CC[C@]3(C)C4=CC=C5C(=CC(=O)C(OC(=O)C=C)=C5C)[C@]4(C)CC[C@@]3(C)[C@@H]2C1 | 3700 | 700 |  |  |  |  | 
4 | C#CCOC(=O)[C@]1(C)CC[C@]2(C)CC[C@]3(C)C4=CC=C5C(=CC(=O)C(OC(=O)/C=C/c6cccc(Cl)c6)=C5C)[C@]4(C)CC[C@@]3(C)[C@@H]2C1 | 2000 | 300 |  |  |  |  | 
5 | C#CCOC(=O)[C@]1(C)CC[C@]2(C)CC[C@]3(C)C4=CC=C5C(=CC(=O)C(OC(=O)/C=C/c6cccc(C)c6)=C5C)[C@]4(C)CC[C@@]3(C)[C@@H]2C1 | 2900 | 400 |  |  |  |  | 
6 | C#CCOC(=O)[C@]1(C)CC[C@]2(C)CC[C@]3(C)C4=CC=C5C(=CC(=O)C(OC(=O)N6c7ccccc7CCc7ccccc76)=C5C)[C@]4(C)CC[C@@]3(C)[C@@H]2C1 | 1000 | 300 |  |  |  |  | 
7 | C#CCOC(=O)[C@]1(C)CC[C@]2(C)CC[C@]3(C)C4=CC=C5C(=CC(=O)C(OC(=O)N6c7ccccc7Sc7ccccc76)=C5C)[C@]4(C)CC[C@@]3(C)[C@@H]2C1 | 2900 | 200 |  |  |  |  | 
8 | C#CCOC(=O)[C@]1(C)CC[C@]2(C)CC[C@]3(C)C4=CC=C5C(=CC(=O)C(OC(=O)N6CCCCC6)=C5C)[C@]4(C)CC[C@@]3(C)[C@@H]2C1 | 2400 | 100 |  |  |  |  | 
9 | CC1=C(O)C(=O)C=C2C1=CC=C1[C@@]2(C)CC[C@@]2(C)[C@@H]3C[C@](C)(C(=O)OCC4CCCCC4)CC[C@]3(C)CC[C@]12C |  |  |  |  |  |  | 2900
10 | C#CCOC(=O)[C@]1(C)CC[C@]2(C)CC[C@]3(C)C4=CC=C5C(=CC(=O)C(OC(=O)N6CCN(c7cccc(OC)c7)CC6)=C5C)[C@]4(C)CC[C@@]3(C)[C@@H]2C1 | 1800 | 300 |  |  |  |  | 
11 | C#CCOC(=O)[C@]1(C)CC[C@]2(C)CC[C@]3(C)C4=CC=C5C(=CC(=O)C(OC(=O)N(C)CCCC)=C5C)[C@]4(C)CC[C@@]3(C)[C@@H]2C1 | 1000 | 300 |  |  |  |  | 
12 | C#CCOC(=O)[C@]1(C)CC[C@]2(C)CC[C@]3(C)C4=CC=C5C(=CC(=O)C(OC(=O)c6ccc(Br)cc6)=C5C)[C@]4(C)CC[C@@]3(C)[C@@H]2C1 | 2200 | 300 |  |  |  |  | 
13 | C#CCOC(=O)[C@]1(C)CC[C@]2(C)CC[C@]3(C)C4=CC=C5C(=CC(=O)C(OC(=O)N6CCN(c7ccccc7OC)CC6)=C5C)[C@]4(C)CC[C@@]3(C)[C@@H]2C1 | 1800 | 300 |  |  |  |  | 
14 | C#CCOC(=O)[C@]1(C)CC[C@]2(C)CC[C@]3(C)C4=CC=C5C(=CC(=O)C(OC(=O)N(C)C)=C5C)[C@]4(C)CC[C@@]3(C)[C@@H]2C1 | 2000 | 200 |  |  |  |  | 
15 | COCCCOC(=O)[C@]1(C)CC[C@]2(C)CC[C@]3(C)C4=CC=C5C(=CC(=O)C(O)=C5C)[C@]4(C)CC[C@@]3(C)[C@@H]2C1 |  | 400 | 1000 | 88.8 | 600 | 600 | 
16 | C#CCOC(=O)[C@]1(C)CC[C@]2(C)CC[C@]3(C)C4=CC=C5C(=CC(=O)C(O)=C5C)[C@]4(C)CC[C@@]3(C)[C@@H]2C1 |  |  |  |  |  |  | 1700
17 | CC1=C(O)C(=O)C=C2C1=CC=C1[C@@]2(C)CC[C@@]2(C)[C@@H]3C[C@](C)(C(=O)OCCCl)CC[C@]3(C)CC[C@]12C |  | 800 | 6300 | 87 | 1800 | 1900 | 
18 | CCCCOC(=O)[C@]1(C)CC[C@]2(C)CC[C@]3(C)C4=CC=C5C(=CC(=O)C(O)=C5C)[C@]4(C)CC[C@@]3(C)[C@@H]2C1 |  | 900 | 1300 | 86 | 600 | 600 | 
19 | C#CCOC(=O)[C@]1(C)CC[C@]2(C)CC[C@]3(C)C4=CC=C5C(=CC(=O)C(OC(=O)N6CCN(C)CC6)=C5C)[C@]4(C)CC[C@@]3(C)[C@@H]2C1 | 2000 | 300 |  |  |  |  | 
20 | COCCOC(=O)[C@]1(C)CC[C@]2(C)CC[C@]3(C)C4=CC=C5C(=CC(=O)C(O)=C5C)[C@]4(C)CC[C@@]3(C)[C@@H]2C1 |  |  |  |  |  |  | 6700
21 | C#CCOC(=O)[C@]1(C)CC[C@]2(C)CC[C@]3(C)C4=CC=C5C(=CC(=O)C(OC(=O)/C=C/C)=C5C)[C@]4(C)CC[C@@]3(C)[C@@H]2C1 | 3000 | 500 |  |  |  |  | 

Row | SMILES | IC50 at 48 h [1] [nM] | IC50 [2] [nM] | IC50 [3] [nM] | inhibition [4] [%] | IC50 [5] [nM] | IC50 [6] [nM] | IC50 [7] [nM]
22 | C#CCOC(=O)[C@]1(C)CC[C@]2(C)CC[C@]3(C)C4=CC=C5C(=CC(=O)C(OC(=O)N6CCN(c7ccccc7Cl)CC6)=C5C)[C@]4(C)CC[C@@]3(C)[C@@H]2C1 | 1900 | 200 |  |  |  |  | 
23 | C#CCOC(=O)[C@]1(C)CC[C@]2(C)CC[C@]3(C)C4=CC=C5C(=CC(=O)C(OC(=O)CCC)=C5C)[C@]4(C)CC[C@@]3(C)[C@@H]2C1 | 2600 | 400 |  |  |  |  | 
24 | C=CCOC(=O)[C@]1(C)CC[C@]2(C)CC[C@]3(C)C4=CC=C5C(=CC(=O)C(O)=C5C)[C@]4(C)CC[C@@]3(C)[C@@H]2C1 |  | 800 | 800 | 89.9 | 400 | 300 | 
25 | C#CCOC(=O)[C@]1(C)CC[C@]2(C)CC[C@]3(C)C4=CC=C5C(=CC(=O)C(OC(=O)N(CC)CC)=C5C)[C@]4(C)CC[C@@]3(C)[C@@H]2C1 | 3200 | 300 |  |  |  |  | 
26 | C#CCOC(=O)[C@]1(C)CC[C@]2(C)CC[C@]3(C)C4=CC=C5C(=CC(=O)C(OC(=O)C(=C)C)=C5C)[C@]4(C)CC[C@@]3(C)[C@@H]2C1 | 2400 | 400 |  |  |  |  | 
27 | CC1=C(O)C(=O)C=C2C1=CC=C1[C@@]2(C)CC[C@@]2(C)[C@@H]3C[C@](C)(C(=O)OCCBr)CC[C@]3(C)CC[C@]12C |  | 100 | 1600 | 86.3 | 1100 | 1000 | 
28 | C#CCOC(=O)[C@]1(C)CC[C@]2(C)CC[C@]3(C)C4=CC=C5C(=CC(=O)C(OC(=O)N(C)CC)=C5C)[C@]4(C)CC[C@@]3(C)[C@@H]2C1 | 3000 | 300 |  |  |  |  | 
29 | C#CCOC(=O)[C@]1(C)CC[C@]2(C)CC[C@]3(C)C4=CC=C5C(=CC(=O)C(OC(=O)N(C)CCC)=C5C)[C@]4(C)CC[C@@]3(C)[C@@H]2C1 | 900 | 300 |  |  |  |  | 
30 | C#CCOC(=O)[C@]1(C)CC[C@]2(C)CC[C@]3(C)C4=CC=C5C(=CC(=O)C(OC(=O)N6c7ccccc7C=Cc7ccccc76)=C5C)[C@]4(C)CC[C@@]3(C)[C@@H]2C1 | 2200 | 200 |  |  |  |  | 
31 | CC1=C(O)C(=O)C=C2C1=CC=C1[C@@]2(C)CC[C@@]2(C)[C@@H]3C[C@](C)(C(=O)OCCC(C)C)CC[C@]3(C)CC[C@]12C |  | 1100 | 4200 | 87.8 | 2000 | 1900 | 
32 | COC(=O)[C@]1(C)CC[C@]2(C)CC[C@]3(C)C4=CC=C5C(=CC(=O)C(O)=C5C)[C@]4(C)CC[C@@]3(C)[C@@H]2C1 [PRISTIMERIN] |  | 800 | 1100 | 83.1 | 900 | 900 | 
33 | CCOC(=O)[C@]1(C)CC[C@]2(C)CC[C@]3(C)C4=CC=C5C(=CC(=O)C(O)=C5C)[C@]4(C)CC[C@@]3(C)[C@@H]2C1 |  | 700 | 1700 | 85.7 | 1000 | 1000 | 
34 | C#CCOC(=O)[C@]1(C)CC[C@]2(C)CC[C@]3(C)C4=CC=C5C(=CC(=O)C(OC(=O)N(CCCC)CCCC)=C5C)[C@]4(C)CC[C@@]3(C)[C@@H]2C1 | 1200 | 100 |  |  |  |  | 
35 | C#CCOC(=O)[C@]1(C)CC[C@]2(C)CC[C@]3(C)C4=CC=C5C(=CC(=O)C(OC(=O)N(CCC)CCC)=C5C)[C@]4(C)CC[C@@]3(C)[C@@H]2C1 | 900 | 300 |  |  |  |  | 
36 | C#CCOC(=O)[C@]1(C)CC[C@]2(C)CC[C@]3(C)C4=CC=C5C(=CC(=O)C(OC(=O)c6ccc(F)cc6)=C5C)[C@]4(C)CC[C@@]3(C)[C@@H]2C1 | 2000 | 400 |  |  |  |  | 
37 | C#CCOC(=O)[C@]1(C)CC[C@]2(C)CC[C@]3(C)C4=CC=C5C(=CC(=O)C(OC(=O)N6CCN(c7ccc(Cl)cc7)CC6)=C5C)[C@]4(C)CC[C@@]3(C)[C@@H]2C1 | 1600 | 200 |  |  |  |  | 
38 | C#CCOC(=O)[C@]1(C)CC[C@]2(C)CC[C@]3(C)C4=CC=C5C(=CC(=O)C(OC(=O)/C=C/c6ccccc6)=C5C)[C@]4(C)CC[C@@]3(C)[C@@H]2C1 | 2800 | 500 |  |  |  |  | 
39 | C#CCOC(=O)[C@]1(C)CC[C@]2(C)CC[C@]3(C)C4=CC=C5C(=CC(=O)C(OC(=O)/C=C/c6ccccc6F)=C5C)[C@]4(C)CC[C@@]3(C)[C@@H]2C1 | 1400 | 300 |  |  |  |  | 
40 | C#CCOC(=O)[C@]1(C)CC[C@]2(C)CC[C@]3(C)C4=CC=C5C(=CC(=O)C(OC(=O)N(c6ccccc6)c6ccccc6)=C5C)[C@]4(C)CC[C@@]3(C)[C@@H]2C1 | 3100 | 200 |  |  |  |  | 
41 | C#CCOC(=O)[C@]1(C)CC[C@]2(C)CC[C@]3(C)C4=CC=C5C(=CC(=O)C(OC(C)=O)=C5C)[C@]4(C)CC[C@@]3(C)[C@@H]2C1 | 2400 | 500 |  |  |  |  | 
42 | C#CCOC(=O)[C@]1(C)CC[C@]2(C)CC[C@]3(C)C4=CC=C5C(=CC(=O)C(OC(=O)N6CCN(c7ccccc7)CC6)=C5C)[C@]4(C)CC[C@@]3(C)[C@@H]2C1 | 1800 | 200 |  |  |  |  | 
